Data published in ChEMBL document CHEMBL3352338, “Development and biological evaluation of potent and selective c-KIT(D816V) inhibitors” (J Med Chem, 2014).

Tests used:
[1] = Induction of apoptosis in human HMC-1.2 cells assessed as apoptotic cells at 5 uM after 48 hrs by TUNEL staining (reference value: 0.849%); assay type: functional
[2] = Induction of apoptosis in human HMC-1.2 cells assessed as apoptotic cells at 0.1 uM after 48 hrs by TUNEL staining (reference value: 0.849%); assay type: functional
[3] = Cell cycle arrest in human HMC-1.2 cells assessed as accumulation at G1 phase after 24 hrs by flow cytometric analysis; assay type: functional, cell-based
In short: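 HMC-1.2 cells exposed to increasing concentrations for 24 h; cell cycle distribution (SubG1/G1 fraction) measured by flow cytometry.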

Structure (SMILES): COc1ccc(-c2cnc3[nH]cc(-c4ccc(OC)c(OC)c4)c3c2)cc1OC
- Activity [1]: 69.9%
- Activity [2]: 0.732%
- inhibition [3]: Dose-dependent effect
